Key:
GLS = details: read-out: GLS inhibition IC50; literature value; cited from earlier work
[1] = target: T1, human kidney-type glutaminase (hKGA124-669) (Homo sapiens, UniProt O94925); test: in vitro GLS assay with L-[3H]-glutamine as substrate; assay type: biochemical; details: for GLS inhibitory potency in words: comparison with compounds 8 and 3a
T1 sequence (O94925 124-669): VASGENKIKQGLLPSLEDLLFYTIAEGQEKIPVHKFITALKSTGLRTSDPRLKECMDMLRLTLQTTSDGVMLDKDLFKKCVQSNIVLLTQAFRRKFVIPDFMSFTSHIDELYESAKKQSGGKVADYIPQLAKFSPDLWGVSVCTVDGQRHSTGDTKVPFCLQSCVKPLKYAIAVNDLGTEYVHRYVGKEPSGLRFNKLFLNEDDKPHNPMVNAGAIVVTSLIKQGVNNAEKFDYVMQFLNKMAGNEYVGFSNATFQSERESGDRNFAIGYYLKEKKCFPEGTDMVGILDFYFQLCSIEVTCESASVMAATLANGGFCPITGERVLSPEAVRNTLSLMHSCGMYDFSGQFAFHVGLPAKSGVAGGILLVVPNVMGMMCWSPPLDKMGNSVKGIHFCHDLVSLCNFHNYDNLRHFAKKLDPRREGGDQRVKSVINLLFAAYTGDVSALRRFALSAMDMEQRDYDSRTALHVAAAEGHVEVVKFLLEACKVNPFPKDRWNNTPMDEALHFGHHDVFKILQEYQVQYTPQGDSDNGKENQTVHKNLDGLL

[2] = assay type: physicochemical; details: final concentrations of 1-10 μM
[3] = Aqueous solubility by the shake flask method; assay type: physicochemical; details: PBS buffer, 37 °C, pH 7.4, aqueous buffer, thermodynamic from solid
Outline: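 Test compound added to PBS (pH 7.4) at 5 mg/mL and shaken at 1000 rpm for 24 h at 37 °C to reach saturation. The solution was then passed through a 0.45 μm PTFE filter and the filtrate diluted. Concentration was quantified by UHPLC–Orbitrap MS on a C18 column (35 °C) with a 0.1% formic acid water/acetonitrile gradient, against a 5-10000 nM calibration curve.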

Row | Structure (SMILES) | GLS inhibitory potency in words [1] | other results
1 | O=C(Cc1ccccc1)Nc1nnc(CSCc2nnc(NC(=O)Cc3ccccc3)s2)s1 [Compound 2b, N,N’-(5,5’-Thiobis(methylene)bis(1,3,4-thiadiazole-5,2-diyl))bis(2-phenylacetamide), reference compound] | negligible activity | IC50 (GLS): > 20 µM; GLS inhibitory activity ([1]; at concentrations up to 100 μM): no inhibitory activity
2 | O=C(Cc1ccccc1)Nc1nnc(CCSc2nnc(NC(=O)Cc3ccccc3)s2)s1 [Compound 3a, 2-Phenyl-N-(5-(2-(5-(2-phenylacetamido)-1,3,4-thiadiazol-2-yl)ethylthio)-1,3,4-thiadiazol-2-yl)acetamide] |  | behaviour on addition of stock solution to cell culture media [2]: precipitation
3 | Nc1nnc(CCSc2ccc(NC(=O)Cc3ccccc3)nn2)s1 [Compound 18, N-(6-(2-(5-Amino-1,3,4-thiadiazol-2-yl)ethylthio)pyridazin-3-yl)-2-phenylacetamide] | substantially weaker potency | 
4 | O=C(Cc1ccccc1)Nc1ccc(SCCc2nnc(NC(=O)Cc3ccccc3)s2)nn1 [Compound 19, 2-Phenyl-N-(6-(2-(5-(2-phenylacetamido)-1,3,4-thiadiazol-2-yl)ethylthio)pyridazin-3-yl)acetamide] | substantially weaker potency | 
5 | Nc1nnc(SCCc2ccc(NC(=O)Cc3ccccc3)nn2)s1 [Compound 24, N-(6-(2-(5-Amino-1,3,4-thiadiazol-2-ylthio)ethyl)pyridazin-3-yl)-2-phenylacetamide] | comparable | 
6 | O=C(Cc1ccccc1)Nc1ccc(CCSc2nnc(NC(=O)Cc3ccccc3)s2)nn1 [Compound 25, 2-Phenyl-N-(6-(2-(5-(2-phenylacetamido)-1,3,4-thiadiazol-2-ylthio)ethyl)pyridazin-3-yl)acetamide] | comparable | solubility at 24 h [3]: < 1 µM
